In ChEMBL document CHEMBL1122913, “Novel dopamine receptor agonists and antagonists with preferential action on autoreceptors” (1985):
Active and inactive are the calls of the source. The rule behind the calls is not given here.

Legend:
[1] = species: Rattus norvegicus; assay: Locomotor activity after reserpine pretreatment in rat; assay type: functional
In short: (§1)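 Rats received reserpine 10 mg/kg ip 6 h and DL-α-methyl-p-tyrosine methyl ester 250 mg/kg ip 1 h before, then test drug sc immediately before the session. Photocell counts accumulated over 30 min, mean ± SEM, n = 4-9; t test vs saline controls. Haloperidol 0.3 mg/kg ip 30 min before test drug used for blockade.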

[2] = species: Rattus norvegicus; assay: Locomotor activity after no pretreatment in rat at high-dose region expressed as percent of saline control; assay type: functional
[3] = species: Rattus norvegicus; assay: Locomotor activity after no pretreatment in rat at low-dose region expressed as percent of saline control; assay type: functional
[4] = tested on: Rattus norvegicus; assay: Effective dose against DOPA accumulation in rat brain limbic region after no pretreatment by subcutaneous administration; assay type: functional; details: sc
In short: (§2)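 Untreated male Sprague-Dawley rats (200-300 g) received test drug sc 65 min and NSD 1015 100 mg/kg ip 30 min before death; saline controls. Limbic or striatal DOPA measured by HPLC-electrochemical detection. ED50 is the dose giving half-maximal increase or decrease of DOPA formation, from 4-5 dose levels (n = 3-10); controls = 100%.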

[5] = tested on: Rattus norvegicus; assay: Effective dose against DOPA accumulation in rat brain limbic region after reserpine pretreatment by subcutaneous administration; No significant effect of 16 mg/kg subcutaneous administration; assay type: functional, organism-based; set-up: dose 16 mg/kg
[6] = tested on: Rattus norvegicus; assay: Effective dose against DOPA accumulation in rat brain striatal region after no pretreatment by subcutaneous administration; assay type: functional; details: sc; in short: as §2
[7] = tested on: Rattus norvegicus; assay: Effective dose against DOPA accumulation in rat brain striatal region after reserpine pretreatment by subcutaneous administration; No significant effect of 16 mg/kg subcutaneous administration; assay type: functional, organism-based; set-up: dose 16 mg/kg
[8] = species: Rattus norvegicus; assay: Locomotor activity after no pretreatment in rat at high-dose region expressed as percent of saline control; Inactive; assay type: functional, organism-based
[9] = species: Rattus norvegicus; assay: Locomotor activity after no pretreatment in rat at low-dose region expressed as percent of saline control; Inactive; assay type: functional, organism-based
[10] = tested on: Rattus norvegicus; assay: Effective dose against DOPA accumulation in rat brain limbic region after reserpine pretreatment by subcutaneous administration; assay type: functional; details: sc
In short: (§3)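 Male Sprague-Dawley rats (200-300 g), reserpine 5 mg/kg ip 18 h, test drug sc 60 min, and NSD 1015 100 mg/kg ip 30 min before death; saline controls. Limbic and striatal DOPA measured by HPLC-electrochemical detection. ED50 is the dose giving half-maximal decrease of DOPA formation, estimated from 4-7 dose levels (n = 3); controls = 100%.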

[11] = tested on: Rattus norvegicus; assay: Effective dose against DOPA accumulation in rat brain striatal region after no pretreatment by subcutaneous administration; No significant effect of 16 mg/kg subcutaneous administration; assay type: functional, organism-based; set-up: dose 16 mg/kg
[12] = tested on: Rattus norvegicus; assay: Effective dose against DOPA accumulation in rat brain striatal region after reserpine pretreatment by subcutaneous administration; assay type: functional; details: sc; in short: as §3
[13] = tested on: Rattus norvegicus; assay: Effective dose against DOPA accumulation in rat brain limbic region after no pretreatment by subcutaneous administration; No significant effect of 16 mg/kg subcutaneous administration; assay type: functional, organism-based; set-up: dose 16 mg/kg
[14] = species: Rattus norvegicus; assay: Locomotor activity after reserpine pretreatment in rat; Not Tested; assay type: functional, organism-based
[15] = tested on: Rattus norvegicus; assay: Effective dose against DOPA accumulation in rat brain limbic region after reserpine pretreatment by subcutaneous administration; No significant effect at 0.5 mg/kg intraperitoneal administration; assay type: functional, organism-based; set-up: dose 0.5 mg/kg
[16] = tested on: Rattus norvegicus; assay: Effective dose against DOPA accumulation in rat brain striatal region after reserpine pretreatment by subcutaneous administration; No significant effect at 0.5 mg/kg intraperitoneal administration; assay type: functional, organism-based; set-up: dose 0.5 mg/kg
[17] = species: Rattus norvegicus; assay: Locomotor activity after reserpine pretreatment in rat(p<0.001); assay type: functional; in short: as §1

Compound	Accumulated counts/30 min [1]	Control [2] [%]	Control [3] [%]	ED50 [4] [mg/kg]	ED50 [5]	ED50 [6] [mg/kg]	ED50 [7]	Control [8]	Control [9]	ED50 [10] [mg/kg]	ED50 [11]	ED50 [12] [mg/kg]	ED50 [13]	Accumulated counts/30 min [14]	ED50 [15]	ED50 [16]	Accumulated counts/30 [17]	Accumulated counts/30 [1]
CCCN(CCC)[C@@H]1CCc2c(OC)cccc2[C@@H]1C.Cl	4	49	144	4	inactive	3	inactive	–	–	–	–	–	–	–	–	–	–	–
CCCN(CCC)[C@H]1CCc2c(OC)cccc2[C@H]1C.Cl	8	–	–	–	–	–	–	inactive	inactive	1.7	inactive	1.8	inactive	–	–	–	–	–
O=C(CCCN1CCC(O)(c2ccc(Cl)cc2)CC1)c1ccc(F)cc1 [HALOPERIDOL]	–	3	75	0.07	–	0.07	–	–	–	–	–	–	–	inactive	inactive	inactive	–	–
CN1CCc2cccc3c2[C@H]1Cc1ccc(O)c(O)c1-3 [APOMORPHINE]	–	277	52	–	–	–	–	–	–	0.06	–	0.07	–	–	–	–	361	–
CCCN(CCC)[C@H]1CCc2c(O)cccc2[C@H]1C.Cl	79	171	65	0.25	–	0.25	–	–	–	0.09	–	0.1	–	–	–	–	–	–
CCCN(CCC)[C@@H]1CCc2c(O)cccc2[C@@H]1C.Cl	–	69	128	3	inactive	2.8	inactive	–	–	–	–	–	–	–	–	–	–	6
